Experiments:
[1] = tested on: Trypanosoma cruzi; experiment: Antitrypanosomal activity against Trypanosoma cruzi Tulahuen CL2 amastigotes expressing beta galactosidase infected in human MRC5 cells assessed as reduction in parasite burden using chlorophenol red beta-D-galactopyranoside as substrate and measured after 7 days by spectrophotometric analysis; assay type: functional, organism-based; conditions: Tulahuen CL2, MRC5, 168 h
Method in brief: (§1)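 T. cruzi Tulahuen CL2 β-galactosidase strain grown in MRC-5 cells (MEM, 5% heat-inactivated FCS, 37 °C, 5% CO2). MRC-5 cells (4 x 10^3/well) plus parasites (4 x 10^4/well) exposed 7 days to 4-fold dilutions from 64 µM down; final DMSO <1%. CPRG with Nonidet added, absorbance at 540 nm after 4 h. IC50 calculated against untreated-infected (100%) and non-infected (0%) controls. SI = MRC-5 CC50/IC50.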

[2] = Metabolic stability in CD1 mouse liver microsomes assessed as intrinsic clearance measured upto 60 mins by LC-MS/MS analysis; assay type: ADME; conditions: read-out: CLH
Method in brief: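 CD1 mouse liver microsomes at 0.25 mg/mL, compound at 0.5 µM, pH 7.4, 37 °C, started with NADPH. Sampled at 0, 5, 10, 20, 30 and 60 min and quenched with acetonitrile:methanol containing tolbutamide. Measured by LC-MS/MS; CLint (k × 1000/0.25, µL/min/mg) derived by non-linear regression of % remaining over time.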

[3] = Selectivity index, ratio of CC50 for cytotoxicity against human MRC5 cells to EC50 for Trypanosoma cruzi Tulahuen CL2 amastigotes expressing beta galactosidase infected in human MRC5 cells; assay type: toxicity, cell-based; conditions: read-out: Selectivity Index; method in brief: as §1

Row | Compound | microsomal CLint [2] [µL/min/mg] | IC50 [1] [nM] | selectivity ratio [3]
1 | CCCn1c(NC(=O)Cc2ccc(F)cc2)nc2ccccc21 |  | 2100 | 
2 | CCCn1c(NC(=O)Cc2ccc(Cl)cc2)nc2cc(C(F)(F)F)ccc21 | 283 | 740 | 15
3 | CCCn1ccnc1NC(=O)Cc1ccc(F)cc1 |  | 35000 | 
4 | Cn1nccc1C(=O)Nc1nc2cccnc2n1CC(C)(C)C | 222 | 2200 | 20
5 | N#Cc1ccc2nc(NC(=O)c3ccn(C4CC4)n3)n(CC(F)(F)F)c2c1 | 299 | 4300 | > 15
6 | N#Cc1ccc2nc(NC(=O)c3cc(C(F)(F)F)nn3CC(=O)O)n(CC(F)(F)F)c2c1 |  | 64000 | 1
7 | N#Cc1ccc2nc(NC(=O)c3ncc(F)cc3F)n(CC(F)(F)F)c2c1 | 253 | 17000 | 3
8 | O=C(Nc1nc2ccc(F)cc2n1CC(F)(F)F)c1cccnc1 | 98 | 4200 | 13
9 | CC(C)(C)Cn1c(NC(=O)c2ccc(C(F)(F)F)nc2)nc2ccc(C#N)cc21 |  | 52000 | > 1
10 | O=C(Nc1nc2cncnc2n1CC(F)(F)F)c1ccc(C(F)(F)F)nc1 |  | 510 | 6
11 | Cn1nc(C(F)(F)F)cc1C(=O)Nc1nc2cncnc2n1CC(F)(F)F |  | 590 | 7
12 | CCCn1c(NC(=O)Cc2ccc(Cl)cc2)nc2cc(F)ccc21 | 1510 | 920 | > 70
13 | CCCn1c(NC(=O)c2cccc(C(F)(F)F)n2)nc2ccc(F)cc21 | 467 | 2300 | > 28
14 | CCCn1c(NC(=O)Cc2ccc(F)cc2)nc2ccc(C(=O)N3CCCC3)cc21 |  | 8500 | > 8
15 | O=C(Nc1nc2cc(F)ccc2n1C1CCOCC1)c1ccc(C(F)(F)F)nc1 | 23 | 35000 | > 2
16 | CCCn1c(NCc2ccc(F)cc2)nc2cc(F)ccc21 |  | 25000 | 
17 | N#Cc1ccc2nc(NC(=O)c3ccc(C(F)(F)F)nc3)n(C3CC3)c2c1 | 1350 | > 64000 | 
18 | N#Cc1ccc2nc(NC(=O)c3cnc(C(F)(F)F)nc3)n(CC(F)(F)F)c2c1 |  | 240 | 8
19 | CCCn1c(NC(=O)Cc2ccc(Cl)cc2)nc2ccccc21 | 3090 | 1890 | 
20 | CN(C)c1ccc(C(=O)Nc2nc3ccc(C#N)cc3n2CC(F)(F)F)cn1 |  | 8600 | > 7
21 | Cn1nccc1C(=O)Nc1nc2ccc(C#N)cc2n1CC(F)(F)F | 20 | 1600 | 8
22 | Cn1nccc1C(=O)Nc1nc2cc(C#N)cnc2n1CC(C)(C)C | 31 | 500 | 5
23 | COc1ccc(C(=O)Nc2nc3ccc(C#N)cc3n2CC(F)(F)F)cn1 | 170 | 2300 | > 28
24 | CC(C)(C)Cn1c(NC(=O)c2cccnc2)nc2ccc(C#N)cc21 | 87 | 8700 | > 7

Further lines, with some results ahead:

Row | microsomal CLint [2] [µL/min/mg] | Compound | IC50 [1] [nM] | selectivity ratio [3]
25 | 389 | CCCn1c(NC(=O)Cc2cc(F)ccc2F)nc2cc(F)c(F)cc21 | 580 | 52
26 | 77 | Cn1nc(C(=O)Nc2nc3ccc(C#N)cc3n2CC(F)(F)F)cc1C(F)(F)F | 64000 | 1
27 | 52.7 | Cn1nccc1C(=O)Nc1nc2cc(-c3ncco3)ccc2n1CC(F)(F)F | 38000 | 1
28 | 160 | O=C(Nc1nc2ccc(F)cc2n1C1CC1)c1cccnc1 | 34000 | > 2
29 | 23 | CC(C)(C)Cn1c(NC(=O)c2cc(C(F)(F)F)n[nH]2)nc2cc(C#N)cnc21 | 1500 | 3
30 | 226 | CCCn1c(NC(=O)Cc2ccc(Cl)cc2)nc2ccc(C#N)cc21 | 24000 | > 3
31 | 37 | Cn1nccc1C(=O)Nc1nc2cc(C(F)(F)F)cnc2n1CC(C)(C)C | 570 | 7
32 | 98 | COCCn1c(NC(=O)c2ccnn2C)nc2ccc(C#N)cc21 | 8800 | > 7
33 | 23 | CS(=O)(=O)c1ccc2c(c1)nc(NC(=O)c1ccnc(C(F)(F)F)c1)n2CC(F)(F)F | 550 | 5
34 | 383 | Cn1nccc1C(=O)Nc1nc2ccc(C#N)cc2n1CC(F)F | 2400 | 5
35 | 131 | CC(C)(C)Cn1c(NC(=O)c2cccnc2)nc2cc(F)c(F)cc21 | 800 | > 80

Reference: ChEMBL document CHEMBL5352453, “Hit-to-lead optimization of a 2-aminobenzimidazole series as new candidates for chagas disease” (Eur J Med Chem, 2023)
